# Assay results published in ChEMBL document CHEMBL2434890, “Design, synthesis and structure-activity relationship of novel quinoxaline derivatives as cancer chemopreventive agent by inhibition of tyrosine kinase receptor” (Eur J Med Chem, 2013).
# Columns and labels:
# Assay type in all cases: cell-based; call rule not given here
# Raji [1] = test: Inhibition of TPA-induced EBV early antigen activation infected in human Raji cells after 48 hrs by immunofluorescence method relative to control; details: human gammaherpesvirus 4
# Raji [2] = test: Inhibition of TPA-induced EBV early antigen activation infected in human Raji cells assessed as antigen activity at 10 mol ratio/TPA after 48 hrs by immunofluorescence method relative to control; design: scale not given: the % may be the effect or the level left; details: human gammaherpesvirus 4
# [3] = Inhibition of TRK in human HepG2 cells after 48 hrs by ELISA
# Procedure, shortened: (§1)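 HepG2 or MCF-7 cells, kept in DMEM with 10% heat-inactivated FCS and penicillin, seeded at 0.50×10⁶ per flask and treated 48 h at 37 °C, 5% CO₂ with compound in DMSO (2.5–40 μg/ml). Cells were homogenized in saline. TRK level was measured by double-antibody sandwich ELISA (OD 450 nm) against a standard curve, in triplicate. IC50 = 50% reduction of TRK relative to untreated cells.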
# Raji [4] = test: Inhibition of TPA-induced EBV early antigen activation infected in human Raji cells assessed as antigen activity at 100 mol ratio/TPA after 48 hrs by immunofluorescence method relative to control; design: scale not given: the % may be the effect or the level left; details: human gammaherpesvirus 4
# Raji [5] = test: Inhibition of TPA-induced EBV early antigen activation infected in human Raji cells assessed as antigen activity at 1000 mol ratio/TPA after 48 hrs by immunofluorescence method relative to control; design: scale not given: the % may be the effect or the level left; details: human gammaherpesvirus 4
# [6] = Cytotoxicity against human Raji cells assessed as cell viability at 1000 mol ratio/TPA after 48 hrs by trypan blue staining method; details: read-out: Activity
# Procedure, shortened: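 Raji cells were treated as in the EBV-EA assay: 48 h at 37 °C with 4 mM n-butyric acid, […] and compound in DMSO (ca. 0.7%), dosed by mol ratio to TPA. Viability of the treated cells was determined by trypan blue staining.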
# Raji [7] = test: Inhibition of TPA-induced EBV early antigen activation infected in human Raji cells assessed as antigen activity at 500 mol ratio/TPA after 48 hrs by immunofluorescence method relative to control; design: scale not given: the % may be the effect or the level left; details: human gammaherpesvirus 4
# [8] = Inhibition of TRK in human MCF7 cells after 48 hrs by ELISA; procedure, shortened: as §1
SMILES,inhibition (Raji [1]),Activity (Raji [2]) [%],IC50 [3],Activity (Raji [4]) [%],Activity (Raji [5]) [%],"viability at 48 h, 1000 mol ratio/TPA [6] [%]",Activity (Raji [7]) [%],IC50 [8]
O=C(c1ccccc1)N1C(=S)NNC12Nc1ccccc1NC2=O (stereo not given),Dose-dependent effect,100,Not Active,85.2,19.1,60,49.1,Not Active
C=CCn1c(=O)c(N/N=C/c2ccc(N(C)C)cc2)nc2ccccc21,Dose-dependent effect,100,2.65 nM,73.2,10.1,60,41.6,2.9 nM
Oc1nc2ccccc2n2c(O)nnc12,Dose-dependent effect,100,25 nM,79.1,15.6,60,47.2,30 nM
CN(C)c1ccc(/C=N/Nc2nc3ccccc3[nH]c2=O)cc1,Dose-dependent effect,100,9.8 nM,71.7,13.9,60,42.2,11.8 nM
O=C1Nc2ccccc2N2C(O)=CNN=C12,Dose-dependent effect,100,,77.6,13.2,60,46,
O=C1CCC(=O)N(c2nc3ccccc3[nH]c2=O)N1,Dose-dependent effect,100,,82.8,16.7,60,47.7,
CCOC(=O)Cn1c(=O)c(N/N=C/c2c(OC)cccc2OC)nc2ccccc21,Dose-dependent effect,100,4.1 nM,75.6,13.5,60,45.7,4.6 nM
O=c1[nH]c2ccccc2n2c(=O)c(O)nnc12,Dose-dependent effect,100,20 nM,78.6,14.2,60,47,27.8 nM
CC1(C)CC[C@]2(C(=O)O)CC[C@]3(C)C(=CC[C@@H]4[C@@]5(C)CC[C@H](O)C(C)(C)[C@@H]5CC[C@]43C)[C@@H]2C1 [OLEANOLIC_ACID],,100,,80,12.7,70,30,
O=C1CN2C(=NN1)C(=O)Nc1ccccc12,Dose-dependent effect,100,,78,13.6,60,46.3,
COc1cccc(OC)c1/C=N/Nc1nc2ccccc2[nH]c1=O,Dose-dependent effect,100,7.5 nM,81,16.8,60,46.6,8.75 nM
N=c1c(O)nnc2c(=O)[nH]c3ccccc3n12,Dose-dependent effect,100,18 nM,79,15,60,47.1,20.2 nM
C=CCn1c(=O)c(N/N=C/c2c(OC)cccc2OC)nc2ccccc21,Dose-dependent effect,100,3.5 nM,73.5,10.8,60,42,4.15 nM
CCOC(=O)Cn1c(=O)c(N/N=C/c2ccc(N(C)C)cc2)nc2ccccc21,Dose-dependent effect,100,4.5 nM,78.6,12.7,60,47.6,4.85 nM
Oc1nc2ccccc2n2cnnc12,Dose-dependent effect,100,Not Active,84.2,18.6,60,48.2,Not Active
COc1cccc2c1C(=O)c1c(O)c3c(c(O)c1C2=O)C[C@@](O)(C(=O)CO)C[C@@H]3O[C@H]1C[C@H](N)[C@H](O)[C@H](C)O1 [DOXORUBICIN],,,2.5 nM,,,,,3.2 nM
CN1C(=S)NNC12Nc1ccccc1NC2=O (stereo not given),Dose-dependent effect,100,,84.6,18.7,60,48.3,
CC(C)=NNc1nc2ccccc2[nH]c1=O,Dose-dependent effect,100,15 nM,77,13.2,60,45,17.2 nM
O=C1CC(=O)N(c2nc3ccccc3[nH]c2=O)N1,Dose-dependent effect,100,,83.9,17.5,60,48,
Oc1nc2ccccc2nc1O,Dose-dependent effect,100,Not Active,78.5,14.2,60,46.8,Not Active
NNc1nc2ccccc2[nH]c1=O,Dose-dependent effect,100,9 nM,78.1,14.9,60,46.5,10.2 nM
O=c1[nH]c2ccccc2nc1Cl,Dose-dependent effect,100,,80.2,16.7,50,48.5,
